Bioassay records: PubChem BioAssay, several laboratories
A selection: hits, their analogues and other compounds. The true share with any hit is near 3.3%.
Arrestin-AP2 inh: inhibitors of beta-arrestin/AP2 binding, primary screen, biochemical, GPCR trafficking, flow cytometry; 340,000 compounds, 0.31% hits; FITC-arrestin peptide / GST-AP2 beads; AP2 beta2 appendage carries R879A mutation; inhibition, % at 10 µM; beta-arrestin 1 C-terminal peptide binding to AP2 beta2-adaptin appendage (human);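 active = inhibition above a set limit, near 3 SD of compounds lacking own fluorescence, cut at about 54% in these data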
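System: GST-AP2 R879A glutathione beads | Also added: FITC-arrestin peptide, 50 nM | Times: 12 min plus 1 h, RT | Signal: Bead flow cytometry, FITC channel | Buffer or medium: PBS with 0.05% Tween 20 and 0.1% BSA | Read-out basis: Percent drop in bead-associated FITC signal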
ABCB6 inh 2: ABCB6 transporter inhibitors, primary screen, K562-ABCB6 cells, flow cytometry, MLPCN library. ATP-binding cassette sub-family B member 6 (Homo sapiens), Q9NP58. K562-ABCB6 porphyrin accumulation, 1 h; stronger effect = lower value. fluorescence ratio to DMSO, % at 10 µM. 360,000 compounds, 0.19% hits;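 active = fluorescence ratio to DMSO below 75%, the collection mean minus 3 SD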;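 note: signal is porphyrin accumulated inside mitochondria; lower ratio means ABCB6 inhibition with less porphyrin fluorescence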
Granule exo inh: LAMP-1 surface exposure blockers, TALL-104 cells – cell-based, flow cytometry, MLPCN library, primary screen; inhibition, % at 10 µM; TALL-104 LAMP-1 surface exposure; cells stimulated with thapsigargin and PMA; 360,000 compounds, 0.66% hits;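 active = inhibition above about 55%, limit read from the data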
Myeloid diff MLP: induction of myeloid progenitor differentiation, primary screen, cell-based, flow cytometry, MLPCN library. ER-HoxA9 myeloid progenitors, lysozyme-GFP differentiation. calls only at 10 µM. 360,000 compounds, 1% hits. AID 624256, 2012;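 active = normalized GFP-positive differentiation at or above the plate's own cutoff, the solvent-only control mean plus 3 SD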;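 note: cells exposed to compound for four days before flow analysis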
CendR NRP1 mod: modulators of CendR peptide binding to NRP-1, primary screen, biochemical, fluorescence polarization, uHTS; Neuropilin-1 (Homo sapiens), O14786; FAM-RPARPAR peptide binding to NRP-1; inhibition, % at 25 µM; 360,000 compounds, 0.85% hits; AID 602438, 2012;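 active = inhibition or corrected inhibition above about 18%, plus a signal ratio from 0.5 to 1.5, limit read from the data, passing the limit was not always enough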
ATG4B inh: ATG4B protease inhibitors, primary screen, biochemical, fluorescence, uHTS | 340,000 compounds, 0.51% hits | inhibition, % at 8.33 µM | ATG4B cleavage of LC3-PLA2, NBD-HPC fluorescence, 1 h | AID 504462, 2011 | Cysteine protease ATG4B (Homo sapiens), Q9Y4P1; in the data active = inhibition above about 40%
Target sequence (Q9Y4P1 whole entry, looked up): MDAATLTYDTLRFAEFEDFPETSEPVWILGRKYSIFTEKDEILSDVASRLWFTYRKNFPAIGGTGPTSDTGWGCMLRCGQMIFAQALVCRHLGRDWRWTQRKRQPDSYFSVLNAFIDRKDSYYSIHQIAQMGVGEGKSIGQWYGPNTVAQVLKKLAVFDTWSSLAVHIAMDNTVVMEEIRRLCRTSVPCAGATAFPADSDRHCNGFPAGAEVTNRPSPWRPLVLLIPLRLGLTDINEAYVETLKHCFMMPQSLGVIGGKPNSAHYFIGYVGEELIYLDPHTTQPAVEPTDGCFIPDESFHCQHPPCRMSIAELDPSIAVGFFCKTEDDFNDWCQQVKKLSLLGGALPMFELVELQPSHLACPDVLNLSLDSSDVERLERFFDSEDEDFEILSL
Arr AP2 CP1: inhibitors of arrestin peptide binding to AP2, confirmation, biochemical, cherry pick 1, flow cytometry beads; AID 504908, 2011; inhibition, % at 10 µM; shares compounds with Arrestin-AP2 inh; GST-AP2 beads, FITC arrestin peptide binding; GST-fused beta2-adaptin appendage, R879A mutant; 1,300 compounds, 2% hits;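 active = inhibition above a set limit, roughly 3 SD of non-fluorescent compound noise, cut at about 38% in these data; inactive = inhibition at or below that limit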;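 note: loss of bead fluorescence from 50 nM FITC arrestin peptide bound to appendage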
GST-FITC bead: GST-fluorescein capture on glutathione beads, confirmation, artefact control for arrestin-AP2 inhibitor project, biochemical, cherry pick 1, flow cytometry; shares compounds with Arrestin-AP2 inh; GST-fluorescein binding to GSH beads, fluorescence, counter-screen; inhibition, % at 10 µM; 1,300 compounds, 2% hits;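 active = inhibition above 50%, about 3 SD of the inhibition seen with non-fluorescent compounds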;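 note: fluorescein maleimide labelled GST captured on 4 micron glutathione beads; higher means more loss of bead fluorescence from quenching or blocked binding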
Of the large screens only hits and unclear results are named; the others gave an inactive call (follow-up assays come after a bar, where shown).

CCOc1ccccc1CNC(=O)CCCn1ncn2c(cc3occc32)c1=O	Arrestin-AP2 inh 64 | Arr AP2 CP1 inactive | GST-FITC bead inactive
CCN(CC)S(=O)(=O)c1cccc(C(=O)N/N=C/c2cc(OC)c(O)c(OC)c2)c1	Arrestin-AP2 inh 60 | Arr AP2 CP1 inactive | GST-FITC bead inactive
CCN(Cc1ccccc1)C(=O)c1cc(S(=O)(=O)N2CCOCC2)ccc1N1CCCC1	Arrestin-AP2 inh 57 | Arr AP2 CP1 inactive | GST-FITC bead inactive
CC(Sc1nc2ccccc2c(=O)n1CC1CCCO1)C(=O)N(C)Cc1ccccc1 (centres undefined)	none
CCOC(=O)C1=C(COC(=O)Cc2ccc(OC)c(OC)c2)NC(=O)NC1C (centres undefined)	none | Arr AP2 CP1 inactive | GST-FITC bead inactive
CCOC(=O)C1=C(COC(=O)Cc2ccc(Cl)cc2)NC(=O)NC1C (centres undefined)	none | Arr AP2 CP1 inactive | GST-FITC bead inactive
CC(NC(=O)C1CC(=O)N(c2ccc3c(c2)OCCO3)C1)c1ccccc1 (centres undefined)	none (no result: Arrestin-AP2 inh, ATG4B inh)
COc1ccc(OC)c(C2=NOC(C(=O)Nc3ccccc3SC)C2)c1 (centres undefined)	none
COc1cccc(OC)c1C(=O)Nc1cc2c(cc1N1CCOCC1)n(C)c(=O)n2C	none | Arr AP2 CP1 inactive | GST-FITC bead inactive
O=S(=O)(NCCOc1ccccc1F)c1ccc(Cl)cc1F	Arrestin-AP2 inh 60 | Arr AP2 CP1 inactive | GST-FITC bead inactive
O=C(NC1CCCCC1)N(CCN1CCOCC1)Cc1cc2cc3c(cc2[nH]c1=O)OCCO3	none
COC[C@H]1CCCN1c1ccc2c(c1)O[C@@H](COCc1ccccc1)CN([C@@H](C)c1ccccc1)S2(=O)=O	none (no result: Arrestin-AP2 inh, ATG4B inh)
Cc1nc(Br)c(Br)c(C)c1Br	none
CC(C)=N/N=C(/c1ccc([N+](=O)[O-])cc1)C12CN3CN(CN(C3)C1)C2	none
C[C@]12CC[C@H](O)CC1=CCC1C2CC[C@@]2(C)C1CCC21OCCO1 (some centres undefined)	none
Cc1cccc2cc(CN(Cc3ccco3)C(=O)NC3CCCCC3)c(=O)[nH]c12	none | Arr AP2 CP1 inactive | GST-FITC bead inactive
CCOC(=O)C1=C(COC(=O)c2cccc(Cl)c2)NC(=O)NC1C (centres undefined)	none
C[C@@H](C(O)c1ccccc1)N(C)C(=O)CCc1ccccc1 (some centres undefined)	none
CC(OC(=O)c1ccncc1)C(=O)Nc1cccc(Cl)c1 (centres undefined)	Arrestin-AP2 inh 80.5 | Arr AP2 CP1 inactive | GST-FITC bead inactive
COc1ccccc1NS(=O)(=O)c1cccc(C(=O)NCC2(N3CCCCC3)CCCCC2)c1	none | Arr AP2 CP1 inactive | GST-FITC bead inactive
Cc1cc(/C=C2/C(=N)N3C(=NC2=O)SN=C3S(C)(=O)=O)c(C)n1-c1ccc(F)cc1	none
CCOC(=O)c1ccc(S(=O)(=O)NCC(C)(C)N2CCOCC2)cc1	none
COCCn1c(SCC(=O)Nc2ccc(S(=O)(=O)N(C)C)cc2)nc2ccccc21	Arrestin-AP2 inh 57 | Arr AP2 CP1 inactive | GST-FITC bead inactive
Cc1ccc(-n2nc3c(c2NC(=O)c2cc4ccccc4o2)CS(=O)(=O)C3)cc1	Arrestin-AP2 inh 57 | Arr AP2 CP1 inactive | GST-FITC bead inactive
COc1cccc(NC(=O)c2cc(-c3ccc(C)o3)nc3ccccc23)c1	Arrestin-AP2 inh 54.4 | Arr AP2 CP1 inactive | GST-FITC bead inactive
CC(C)Cn1c(N)c(C(=O)COC(=O)c2ccncc2)c(=O)n(C)c1=O	none | Arr AP2 CP1 inactive | GST-FITC bead inactive
C=CCn1c(-c2ccc(OC)cc2)nc2ccccc21	Arrestin-AP2 inh 97.9 | Arr AP2 CP1 inactive | GST-FITC bead inactive
CCOc1ccc(NC(=O)OCCN2CCN(CCc3ccccc3)C(C)C2)cc1 (centres undefined)	none
COc1cc(NC(=O)c2ccc(Br)cc2)ccc1NC(=O)c1cc2ccccc2o1	none
COc1ccc2nc(C)cc(N3CCOCC3)c2c1	none
Cc1ccc(/C=C/C(=O)NCCc2c[nH]c3ccccc23)o1	none
COc1ccc(CN(Cc2cc3cc4c(cc3[nH]c2=O)OCO4)C(=O)NC2CCCCC2)cc1	none | Arr AP2 CP1 inactive | GST-FITC bead inactive
COc1ccc2oc(=O)c(C(=O)N3c4ccccc4CC3C)cc2c1 (centres undefined)	none
COc1ccc(CC(=O)Nc2ccccc2C(=O)N2CCOCC2)cc1	none
CC(C)CCN1CCN(Cc2ccc(C#CC(C)(C)O)s2)CC1CCO (centres undefined)	Arrestin-AP2 inh 61.9 | Arr AP2 CP1 inactive | GST-FITC bead inactive
O=C(Cn1cc([N+](=O)[O-])cn1)Nc1ccn(Cc2c(F)c(F)c(F)c(F)c2F)n1	none
COCCCNC(=O)/C=C/[C@H]1O[C@@H](n2cnc3c(NC(=O)c4ccccc4)ncnc32)[C@H](O)[C@@H]1O	none (no result: Arrestin-AP2 inh, ATG4B inh)
CC1CCCN(C(=O)C2COc3ccccc3O2)C1 (centres undefined)	none
Cc1cc(NC(=O)c2ccc(N3CCCC3)c([N+](=O)[O-])c2)no1	Arrestin-AP2 inh 98 | Arr AP2 CP1 inactive | GST-FITC bead inactive
CCC1CCCCN1CCNC(=O)CCS(=O)(=O)c1ccc(Br)cc1 (centres undefined)	none
COc1ccc(CC(=O)N(C)Cc2ccc(Cl)cc2)cc1S(=O)(=O)N1CCOCC1	Arrestin-AP2 inh 64 | Arr AP2 CP1 inactive | GST-FITC bead inactive
CCC1(c2ccc(F)cc2)NC(=O)N(CC(=O)NCC(=O)Nc2cccc(C)c2C)C1=O (centres undefined)	none
Cc1c(Br)c([N+](=O)[O-])nn1CC(=O)Nc1c(C)n(C)n(-c2ccccc2)c1=O	none
CC(C)(C)NC(=O)CN1CCN(C(=O)CCl)CC1	none
Nc1ccc2c(c1)N1CCN=C1S2	none
CC1(C)CC(=O)C=C(c2ccc(F)cc2OCc2ccccc2)C1	none
CC1=C(C(=O)OCc2ccccc2)C(c2ccc([N+](=O)[O-])cc2)NC(=O)N1CCCCCC(=O)O (centres undefined)	none
COc1ccccc1NS(=O)(=O)c1cccc(NC(=O)C2CC(=O)N(Cc3ccccc3)C2)c1 (centres undefined)	Arrestin-AP2 inh 60 | Arr AP2 CP1 inactive | GST-FITC bead inactive
COc1ccc(C(=O)Nc2cc3c(cc2N2CCCCC2)n(C)c(=O)n3C)cc1OC	Myeloid diff MLP inconclusive (no result: Arrestin-AP2 inh) | Arr AP2 CP1 inactive
